From ChEMBL document CHEMBL2424527, “Doxorubicin-antioxidant co-drugs” (Bioorg Med Chem Lett, 2013)
Calls of active or inactive are those of the source. The calls are words filed in the database; no cut-off is given here.

Experiments:
H9c2 [1] = assay: Antioxidant activity in rat H9c2 cells assessed as intracellular ROS level at 5 umol/L after 24 hrs by DCFDA-AM staining-based spectrofluorimetry; format: functional, cell-based
Summary of the method: (§1)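 Cells rinsed in PBS, loaded with 10 μmol/L DCFDA-AM for 10 min at 37°C, washed, resuspended in PBS. DCFH fluorescence read at ex 490/em 530 nm, cell-free blank subtracted, converted to nmol/mg cell protein by titration curve. Means ± SD; ANOVA with Tukey's test.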

MCF7 [2] = assay: Drug efflux in human MCF7 cells at 1 to 100 umol/L incubated for 20 mins prior to compound wash out measured after 10 mins by spectrofluorimetry; format: ADME, cell-based; settings: mcf7, 20 min
Summary of the method: (§2)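 Doxorubicin in whole-cell lysates measured fluorimetrically at ex 475/em 553 nm, blank subtracted, converted to nmol/mg cell protein by calibration curve. Kinetic values fitted to Michaelis-Menten equation to obtain Vmax and Km.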

MCF7 [3] = assay: Antioxidant activity in human MCF7 cells assessed as intracellular malonyldialdehyde level at 5 umol/L after 24 hrs by spectrofluorimetry; format: functional, cell-based
MCF7 [4] = assay: Antioxidant activity in human MCF7 cells assessed as intramitochondrial ROS level at 5 umol/L after 24 hrs by DCFDA-AM staining-based spectrofluorimetry; format: functional, cell-based
Summary of the method: (§3)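 Mitochondria freshly isolated from cells grown 24 h with 5 μmol/L compound. DCFDA-AM loading and fluorescence read (ex 490/em 530 nm) as for whole cells, blank subtracted. Values expressed as nmol/mg mitochondrial protein. Measured in duplicate; means ± SD.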

H9c2 [5] = assay: Antioxidant activity in rat H9c2 cells assessed as intracellular malonyldialdehyde level at 5 umol/L after 24 hrs by spectrofluorimetry; format: functional, cell-based
H9c2 [6] = assay: Antioxidant activity in rat H9c2 cells assessed as intramitochondrial ROS level at 5 umol/L after 24 hrs by DCFDA-AM staining-based spectrofluorimetry; format: functional, cell-based; summary of the method: as §3
MDA-MB-231 [7] = assay: Drug efflux in human MDA-MB-231 cells at 1 to 100 umol/L incubated for 20 mins prior to compound wash out measured after 10 mins by spectrofluorimetry; format: ADME, cell-based; settings: mda-mb-231, 20 min; summary of the method: as §2
[8] = Cellular uptake in rat H9c2 cell nucleus at 5 umol/L after 24 hrs by fluorimetric analysis; format: ADME, cell-based; settings: h9c2, 24 h, 5 µM
Summary of the method: (§4)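 Cells incubated 24 h with 5 μmol/L drug. Doxorubicin measured fluorimetrically in nuclear or mitochondrial extracts, in duplicate. Means ± SD, n = 3.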

MDA-MB-231 [9] = assay: Antioxidant activity in human MDA-MB-231 cells assessed as intracellular malonyldialdehyde level at 5 umol/L after 24 hrs by spectrofluorimetry; format: functional, cell-based
H9c2 [10] = assay: Cellular uptake in rat H9c2 cells at 5 umol/L after 24 hrs by spectrofluorimetry; format: ADME, cell-based; settings: h9c2, 24 h, 5 µM
Summary of the method: (§5)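 Cells exposed 24 h to 5 μmol/L drug. Doxorubicin in whole-cell lysates read fluorimetrically at ex 475/em 553 nm, cell-free blank subtracted. Converted to nmol/mg cell protein via calibration curve. Duplicate measurements; means ± SD, n = 3.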

MDA-MB-231 [11] = assay: Antioxidant activity in human MDA-MB-231 cells assessed as intramitochondrial ROS level at 5 umol/L after 24 hrs by DCFDA-AM staining-based spectrofluorimetry; format: functional, cell-based; summary of the method: as §3
H9c2 [12] = assay: Drug efflux in rat H9c2 cells at 1 to 100 umol/L incubated for 20 mins prior to compound wash out measured after 10 mins by spectrofluorimetry; format: ADME, cell-based; settings: h9c2, 20 min; summary of the method: as §2
[13] = Cellular uptake in rat H9c2 cell mitochondria at 5 umol/L after 24 hrs by fluorimetric analysis; format: ADME; settings: h9c2, 24 h, 5 µM; summary of the method: as §4
MCF7 [14] = assay: Cellular uptake in human MCF7 cells at 5 umol/L after 24 hrs by spectrofluorimetry; format: ADME, cell-based; settings: mcf7, 24 h, 5 µM; summary of the method: as §5
MDA-MB-231 [15] = assay: Cytotoxicity against human MDA-MB-231 cells assessed as LDH release at 5 umol/L after 24 hrs; format: functional, cell-based
Summary of the method: (§6)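 Cells exposed 24 h to 5 μmol/L compound. Medium centrifuged 12,000 × g, 15 min; cells sonicated in 82.3 mmol/L triethanolamine phosphate-HCl pH 7.6. LDH read at 340 nm over 6 min in medium and lysate, in duplicate. Extracellular activity given as % of total; means ± SD, n = 4.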

H9c2 [16] = assay: Cytotoxicity against rat H9c2 cells assessed as LDH release at 5 umol/L after 24 hrs; format: cell-based; settings: h9c2, 24 h, 5 µM; summary of the method: as §6
[17] = Cellular uptake in human MDA-MB-231 cell nucleus at 5 umol/L after 24 hrs by fluorimetric analysis; format: ADME, cell-based; settings: mda-mb-231, 24 h, 5 µM; summary of the method: as §4
MCF7 [18] = assay: Antioxidant activity in human MCF7 cells assessed as intracellular ROS level at 5 umol/L after 24 hrs by DCFDA-AM staining-based spectrofluorimetry; format: functional, cell-based; summary of the method: as §1
[19] = Cellular uptake in human MCF7 cell mitochondria at 5 umol/L after 24 hrs by fluorimetric analysis; format: ADME; settings: mcf7, 24 h, 5 µM; summary of the method: as §4
MDA-MB-231 [20] = assay: Antioxidant activity in human MDA-MB-231 cells assessed as intracellular ROS level at 5 umol/L after 24 hrs by DCFDA-AM staining-based spectrofluorimetry; format: functional, cell-based; summary of the method: as §1
[21] = Cellular uptake in human MCF7 cell nucleus at 5 umol/L after 24 hrs by fluorimetric analysis; format: ADME, cell-based; settings: mcf7, 24 h, 5 µM; summary of the method: as §4
MCF7 [22] = assay: Cytotoxicity against human MCF7 cells assessed as LDH release at 5 umol/L after 24 hrs; format: functional, cell-based; summary of the method: as §6
[23] = Cellular uptake in human MDA-MB-231 cell mitochondria at 5 umol/L after 24 hrs by fluorimetric analysis; format: ADME; settings: mda-mb-231, 24 h, 5 µM; summary of the method: as §4
Homo sapiens = species on record: Homo sapiens; assay: Inhibition of human topoisomerase 2 using supercoiled pHOT1 as substrate at 1 to 50 umol/L by agarose gel electrophoresis
Summary of the method: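 Purified human topoisomerase II incubated with supercoiled pHOT1 plasmid and drug at 1, 5, 25, 50 μmol/L, using a commercial topoisomerase II drug screening kit. Etoposide at 5, 50, 100 μmol/L served as positive control.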

MDA-MB-231 [24] = assay: Cellular uptake in human MDA-MB-231 cells at 5 umol/L after 24 hrs by spectrofluorimetry; format: ADME, cell-based; settings: mda-mb-231, 24 h, 5 µM; summary of the method: as §5

| SMILES | Activity (H9c2 [1]) | Km (MCF7 [2]) [nmol/mg] | Vmax (MCF7 [2]) [nmol/min/mg] | Activity (MCF7 [3]) | Activity (MCF7 [4]) | Activity (H9c2 [5]) | Activity (H9c2 [6]) | Km (MDA-MB-231 [7]) [nmol/mg] | Vmax (MDA-MB-231 [7]) [nmol/min/mg] | Activity (MDA-MB-231 [9]) | Drug uptake (H9c2 [10]) | Activity (MDA-MB-231 [11]) | Km (H9c2 [12]) [nmol/mg] | Vmax (H9c2 [12]) [nmol/min/mg] | Drug uptake (MCF7 [14]) | Activity (MDA-MB-231 [15]) | Activity (H9c2 [16]) | Drug uptake [17] | Activity (MCF7 [22]) | Drug uptake (MDA-MB-231 [24]) | further results |
| --- | --- | --- | --- | --- | --- | --- | --- | --- | --- | --- | --- | --- | --- | --- | --- | --- | --- | --- | --- | --- | --- |
| COc1cc(/C=C/C(=O)OCC(=O)[C@]2(O)Cc3c(O)c4c(c(O)c3[C@@H](O[C@H]3C[C@H](N)[C@H](O)[C@H](C)O3)C2)C(=O)c2c(OC)cccc2C4=O)ccc1O.Cl | Active | 1.83 | 11.1 | Active | Active | Active | Active | 1.25 | 16.53 | inactive | Not Active | inactive | 2.01 | 11.7 | Active | Active | Toxic | Active | Active | Active | Drug uptake [8]: Active; Drug uptake [13]: Active; Activity (MCF7 [18]): Active; Drug uptake [19]: Active; Activity (MDA-MB-231 [20]): inactive; Drug uptake [21]: Active; Drug uptake [23]: Active; inhibition (Homo sapiens): Active |
| COc1cccc2c1C(=O)c1c(O)c3c(c(O)c1C2=O)C[C@@](O)(C(=O)COC(=O)/C=C/c1ccc(O)c(O)c1)C[C@@H]3O[C@H]1C[C@H](N)[C@H](O)[C@H](C)O1.Cl |  |  |  |  |  |  |  |  |  |  | Active |  |  |  | Active | inactive | Toxic |  | Active | Active |  |
| COc1cccc2c1C(=O)c1c(O)c3c(c(O)c1C2=O)C[C@@](O)(C(=O)CO)C[C@@H]3O[C@H]1C[C@H](N)[C@H](O)[C@H](C)O1 [DOXORUBICIN] | Active | 1.88 | 18.9 | Active | Active | Active | Active | 1.35 | 33.11 | inactive | Not Active | inactive | 1.96 | 11.89 | Active | Active | Toxic | Active | Active | Active | Activity (MCF7 [18]): Active; Activity (MDA-MB-231 [20]): inactive; Drug uptake [21]: Active; inhibition (Homo sapiens): Active |
